Results from ChEMBL document CHEMBL3132745, “Synthesis and Antimicrobial Activities of His(2-aryl)-Arg and Trp-His(2-aryl) Classes of Dipeptidomimetics” (Medchemcomm, 2014).
Converted amounts (≈) assume the structure as drawn. The source made the active and inactive calls.

What was measured:
[1] = system: BT-549; experiment: Cytotoxicity against human BT549 cells assessed as cell viability after 48 hrs by neutral red uptake assay; assay type: cell-based; conditions: bt-549, 48 h
In short: (§1)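 Neutral red uptake assay on human cancer lines (SK-MEL, KB, BT-549, SK-OV-3) and noncancerous mammalian cells (VERO, LLC-PK1). Highest tested concentration was 10 µg/mL.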

[2] = system: Candida albicans; experiment: Antifungal activity against Candida albicans assessed as growth inhibition; assay type: functional, organism-based
[3] = Selectivity index, ratio of cytotoxicity against african green monkey Vero cells to IC50 for Cryptococcus neoformans ATCC 90113; assay type: toxicity, cell-based; conditions: read-out: Selectivity Index
[4] = Selectivity index, ratio of cytotoxicity against pig LLC-PK1 cells to IC50 for Cryptococcus neoformans ATCC 90113; assay type: toxicity, cell-based; conditions: read-out: Selectivity Index
[5] = system: Staphylococcus aureus; experiment: Antibacterial activity against methicillin-resistant Staphylococcus aureus ATCC 33591 assessed as growth inhibition after 16-20 hrs by CLSI method; assay type: functional, organism-based
[6] = Selectivity index, ratio of cytotoxicity against human BT549 cells to IC50 for Cryptococcus neoformans ATCC 90113; assay type: toxicity, cell-based, BT-549; conditions: read-out: Selectivity Index
[7] = system: SK-MEL; experiment: Cytotoxicity against human SK-MEL cells assessed as cell viability after 48 hrs by neutral red uptake assay; assay type: cell-based; in short: as §1
[8] = system: Cryptococcus neoformans; experiment: Ratio of amphotericin MFC to compound MFC for Cryptococcus neoformans ATCC 90113 after 70-74 hrs by CLSI method; assay type: functional
[9] = system: Pichia kudriavzevii; experiment: Antifungal activity against Candida krusei assessed as growth inhibition; assay type: functional, organism-based
[10] = system: Escherichia coli; experiment: Antibacterial activity against Escherichia coli ATCC 35218 assessed as growth inhibition after 16-20 hrs by CLSI method; assay type: functional, organism-based
[11] = system: Nakaseomyces glabratus; experiment: Antifungal activity against Candida glabrata assessed as growth inhibition; assay type: functional, organism-based
[12] = system: Aspergillus fumigatus; experiment: Antifungal activity against Aspergillus fumigatus assessed as growth inhibition; assay type: functional, organism-based
[13] = Selectivity index, ratio of cytotoxicity against human SK-MEL cells to IC50 for Cryptococcus neoformans ATCC 90113; assay type: toxicity, cell-based; conditions: read-out: Selectivity Index
[14] = system: Vero; experiment: Cytotoxicity against african green monkey Vero cells assessed as cell viability after 48 hrs by neutral red uptake assay; assay type: cell-based; conditions: chlorocebus sabaeus; in short: as §1
[15] = Selectivity index, ratio of cytotoxicity against human SKOV3 cells to IC50 for Cryptococcus neoformans ATCC 90113; assay type: toxicity, cell-based, SK-OV-3; conditions: read-out: Selectivity Index
[16] = system: Cryptococcus neoformans; experiment: Ratio of amphotericin MIC to compound MIC for Cryptococcus neoformans ATCC 90113 after 70-74 hrs by CLSI method; assay type: functional
[17] = system: Cryptococcus neoformans; experiment: Antifungal activity against Cryptococcus neoformans ATCC 90113 assessed as growth inhibition after 70-74 hrs by CLSI method; assay type: functional, organism-based; conditions: Cryptococcus neoformans, ATCC 90113; for IC50: read-out: IC50
[18] = system: Staphylococcus aureus; experiment: Antibacterial activity against Staphylococcus aureus ATCC 29213 assessed as growth inhibition after 16-20 hrs by CLSI method; assay type: functional, organism-based
[19] = system: KB; experiment: Cytotoxicity against human KB cells assessed as cell viability after 48 hrs by neutral red uptake assay; assay type: cell-based; in short: as §1
[20] = system: Cryptococcus neoformans; experiment: Ratio of amphotericin IC50 to compound IC50 for Cryptococcus neoformans ATCC 90113 after 70-74 hrs by CLSI method; assay type: functional
[21] = Selectivity index, ratio of cytotoxicity against human KB cells to IC50 for Cryptococcus neoformans ATCC 90113; assay type: toxicity, cell-based; conditions: read-out: Selectivity Index
[22] = system: SK-OV-3; experiment: Cytotoxicity against human SKOV3 cells assessed as cell viability after 48 hrs by neutral red uptake assay; assay type: cell-based; conditions: sk-ov-3, 48 h; in short: as §1
[23] = system: LLC-PK1; experiment: Cytotoxicity against pig LLC-PK1 cells assessed as cell viability after 48 hrs by neutral red uptake assay; assay type: cell-based, Sus scrofa; conditions: llc-pk1, 48 h; in short: as §1
[24] = Staphylococcus aureus, ATCC 33591
[25] = Staphylococcus aureus, ATCC 33591, read-out: IC50

SMILES	Activity [1] [µg/mL]	growth inhibition (GI) [2]	selectivity ratio [3]	selectivity ratio [4]	selectivity ratio [6]	Activity [7] [µg/mL]	growth inhibition (GI) [9]	growth inhibition (GI) [10]	growth inhibition (GI) [11]	growth inhibition (GI) [12]	selectivity ratio [13]	Activity [14] [µg/mL]	selectivity ratio [15]	MFC [17] [µg/mL]	MIC [17] [µg/mL]	IC50 [17] [µg/mL]	IC50 [18] [µg/mL]	Activity [19] [µg/mL]	selectivity ratio [21]	Activity [22] [µg/mL]	further results
CC(C)(C)c1ccc(-c2nc(C[C@H](N)C(=O)N[C@@H](CCCNC(=N)N)C(=O)NCc3ccccc3)c[nH]2)cc1	> 10	inactive	> 62.5	> 62.5	> 62.5	> 10	inactive	inactive	inactive	inactive	> 62.5	> 10	> 62.5	0.31 (≈ 0.582 µM)	0.31 (≈ 0.582 µM)	0.16 (≈ 0.3 µM)	15.9 (≈ 29.8 µM)	> 10	> 62.5	> 10	IC50 [5]: Not Active; MBC [5]: inactive; MIC [5]: inactive; Ratio [8]: >4; Ratio [16]: >4; MBC [18]: inactive; MIC [18]: inactive; Ratio IC50 [20]: >4; Activity [23]: > 10 µg/mL
CC(C)(C)OC(=O)N[C@@H](Cc1c[nH]c(-c2ccc(-c3ccccc3)cc2)n1)C(=O)N[C@@H](CCCNC(=N)N)C(=O)NCc1ccccc1	> 10	inactive	> 9.2	> 9.2	> 9.2	> 10	inactive	inactive	inactive	inactive	> 9.2	> 10	> 9.2	2.5 (≈ 3.83 µM)	2.5 (≈ 3.83 µM)	1.09 (≈ 1.67 µM)	7.3 (≈ 11.2 µM)	> 10	> 9.2	> 10	MBC [5]: inactive; MIC [5, 24]: 20 µg/mL (≈ 30.6 µM); IC50 [5, 25]: 8.97 µg/mL (≈ 13.7 µM); MIC [18]: 10 µg/mL (≈ 15.3 µM); Activity [23]: > 10 µg/mL
CC(C)(C)c1ccc(-c2nc(C[C@H](NC(=O)[C@@H](N)Cc3c[nH]c4ccccc34)C(=O)NCc3ccccc3)c[nH]2)cc1	> 10	inactive	> 2.21	> 2.21	> 2.21	> 10	inactive	inactive	inactive	inactive	> 2.21	> 10	> 2.21	10 (≈ 17.8 µM)	10 (≈ 17.8 µM)	4.53 (≈ 8.05 µM)	11.7 (≈ 20.7 µM)	> 10	> 2.21	> 10	IC50 [5]: Not Active; MBC [5]: inactive; MIC [5]: inactive; MBC [18]: inactive; MIC [18]: 20 µg/mL (≈ 35.5 µM); Activity [23]: > 10 µg/mL
N=C(N)NCCC[C@H](NC(=O)[C@@H](N)Cc1c[nH]c(-c2ccc(-c3ccccc3)cc2)n1)C(=O)NCc1ccccc1	> 10	inactive	> 50	> 50	> 50	> 10	inactive	inactive	inactive	inactive	> 50	> 10	> 50	0.31 (≈ 0.561 µM)	0.31 (≈ 0.561 µM)	0.2 (≈ 0.362 µM)	12.8 (≈ 23.2 µM)	> 10	> 50	> 10	IC50 [5]: Not Active; MBC [5]: inactive; MIC [5]: inactive; MBC [18]: inactive; MIC [18]: inactive; Activity [23]: > 10 µg/mL
N[C@@H](Cc1c[nH]c2ccccc12)C(=O)N[C@@H](Cc1c[nH]c(-c2ccc(-c3ccccc3)cc2)n1)C(=O)NCc1ccccc1	> 10	inactive	> 18.5	> 18.5	> 18.5	> 10	inactive	inactive	inactive	inactive	> 18.5	> 10	> 18.5	1.25 (≈ 2.15 µM)	1.25 (≈ 2.15 µM)	0.54 (≈ 0.927 µM)	2.6 (≈ 4.46 µM)	> 10	> 18.5	> 10	MBC [5, 24]: 20 µg/mL (≈ 34.3 µM); MIC [5, 24]: 10 µg/mL (≈ 17.2 µM); IC50 [5, 25]: 4.31 µg/mL (≈ 7.4 µM); MBC [18]: 20 µg/mL (≈ 34.3 µM); MIC [18]: 5 µg/mL (≈ 8.58 µM); Activity [23]: > 10 µg/mL
CC(C)(C)OC(=O)N[C@@H](Cc1c[nH]c(-c2ccc(C(C)(C)C)cc2)n1)C(=O)N[C@@H](CCCNC(=N)N)C(=O)NCc1ccccc1	> 10	inactive	> 4.1	> 4.1	> 4.1	> 10	inactive	inactive	inactive	inactive	> 4.1	> 10	> 4.1	2.5 (≈ 3.95 µM)	2.5 (≈ 3.95 µM)	2.42 (≈ 3.82 µM)	5.95 (≈ 9.4 µM)	> 10	> 4.1	> 10	MBC [5]: inactive; MIC [5, 24]: 20 µg/mL (≈ 31.6 µM); IC50 [5, 25]: 9.32 µg/mL (≈ 14.7 µM); MBC [18]: inactive; MIC [18]: 10 µg/mL (≈ 15.8 µM); Activity [23]: > 10 µg/mL
CC(C)(C)OC(=O)N[C@@H](Cc1c[nH]c(-c2cccc3ccccc23)n1)C(=O)N[C@@H](CCCNC(=N)N)C(=O)NCc1ccccc1	> 10	inactive	> 3.6	> 3.6	> 3.6	> 10	inactive	inactive	inactive	inactive	> 3.6	> 10	> 3.6	5 (≈ 7.98 µM)	5 (≈ 7.98 µM)	2.79 (≈ 4.45 µM)	16.4 (≈ 26.1 µM)	> 10	> 3.6	> 10	MBC [5]: inactive; MIC [5, 24]: 20 µg/mL (≈ 31.9 µM); IC50 [5, 25]: 13.2 µg/mL (≈ 21.1 µM); Activity [23]: > 10 µg/mL
